The whole screen tested about 2,500 compounds, of which about 1,200 (48%) were called active.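 How the source made its calls: active means mean activation above the low control average plus 3 SD, as set in the primary screen (cut at about 12% in these data); inactive means the rest.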 The set was probably picked from earlier hits. The list shows a part of the results.
Each compound was assayed against Troponin I, cardiac muscle (Homo sapiens) + Troponin T, cardiac muscle (Homo sapiens) + Troponin C, slow skeletal and cardiac muscles (Homo sapiens) (UniProt P19429+P45379+P63316) (assay: cardiac RTF calcium sensitivity activators, confirmation, biochemical, IANBD-TnC fluorescence, triplicate (AID 504383;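 further: 0% = DMSO at 0.472 mM calcium and 100% = DMSO at 2.9 mM calcium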)). Conditions: IANBD-labeled cardiac RTF, Ca2+ sensitivity fluorescence; at 7.2 µM; stronger effect = higher value; scaled from EC20 to saturating calcium; tested at EC20 calcium, 0.472 mM.
Procedure, shortened: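 Assay system: labelled regulated thin filaments / Timing: 15 min at 25 °C / Detection: fluorescence intensity of labelled filaments / Measure: fluorescence gain scaled between EC20 and EC100 calcium controls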

activation, inactive:
Cn1nc(-c2ccccc2)c2nc3ccccc3nc21 8.34%
O=C(O)C1CCCCC1C(=O)Nc1ccc(-c2ccccc2)cc1 (centres undefined) 8.12%
COc1ccc(OC)c2[nH]c(=O)c(CCNS(=O)(=O)c3ccc(Cl)cc3)cc12 1.64%
Cn1c(=O)c(NCCc2ccccc2)c2c3c(cccc31)C(=O)c1ccccc1-2 2.98%
O=C1c2c(O)cc(O)cc2O[C@@]12c1c(cc(O)c3c1O[C@H](c1ccc(O)cc1)[C@@H](O)C3)O[C@@H]2c1ccc(O)cc1 5.77%
O=C(N/N=C/c1sc(N2CCOCC2)nc1-c1ccccc1)c1cccc(S(=O)(=O)N2CCCC2)c1 3.15%
COC1C/C(=N\O)C2OC(c3ccccc3)OCC2O1 (centres undefined) 6.29%
COc1cc(/C=C(\C#N)c2nc3ccccc3[nH]2)ccc1O 6.21%
O=C1c2cccc3c(N4CCCCC4)ccc(c23)C(=O)N1c1ccccc1O -0.04%
COc1ccc(-c2cc(C3CC3)nc(SCC(=O)c3cccs3)c2C#N)cc1 8.22%
CCNc1nc(SCC(N)=O)nc2sc3c(c12)CCN(C)C3 6.59%
COc1ccc(/C(C)=N/N2C(=O)c3ccccc3NC2c2ccc(O)c(OC)c2)cc1 (centres undefined) 9.34%
CC1CCN(c2ccc3c(c2)S(=O)(=O)c2cccc(C(=O)NC4CCCCC4)c2C3=O)CC1 1.22%
COc1ccc(N2C(=O)c3cccc4c(N(C)CCO)ccc(c34)C2=O)cc1 4.11%
C=CCOc1ccc(C2OC34CCCCC3C(C#N)(C#N)C2(C#N)C(=N)O4)cc1 (centres undefined) 11.3%
CCCCN(Cc1ccccc1)S(=O)(=O)c1ccc2c(c1)n(C)c(=O)c(=O)n2C 2.32%
CC(CC(=O)N1CCc2ccccc21)n1cccn1 (centres undefined) 5.25%
CCCN1C(=O)/C(=C/c2ccc(N3CCCC3)c(C)c2)NC1=S 8.1%
C[C@H](CO)N1C[C@H](C)[C@@H](CN(C)Cc2ccncc2)Oc2c(NS(=O)(=O)c3ccc(F)cc3)cccc2C1=O 10.3%
Cc1ccc2c(CN3CCCc4ccccc43)cc(=O)oc2c1C -0.53%
C=CCn1cccc(C(=O)Nc2ccc(OC)c(Cl)c2)c1=O 7.57%
CC(C)c1ccc(/C=C2\Oc3c(ccc(O)c3CN3CCN(C)CC3)C2=O)cc1 7.76%
COc1ccc(Sc2ccc(-c3nc4cnccn4c3NC3CCCCC3)cc2OC)cc1 3.89%
CCC(=O)Nc1ccc(NC(=S)NC(=O)c2oc3ccccc3c2C)cc1 1.23%
O=C(COC(=O)C1(c2ccc(F)cc2)CCCC1)N1CCN(C(=O)c2ccco2)CC1 3.96%
COc1cccc(C2C3CN(C)CC=C3C(C#N)=C(N)C2(C#N)C#N)c1OC (centres undefined) 8.43%
CCOc1cc(/C=C2\NC(=O)NC2=O)cc([N+](=O)[O-])c1O 8.6%
CCOC(=O)c1ccccc1-n1nnnc1C 1.99%
CN(C)c1ccc(/C=C2\Oc3ccc(C#Cc4cccc(N)c4)cc3C2=O)cc1 4.36%
CCOc1cc(N(CC)CC)ccc1/C=C(/C#N)c1nc2ccccc2[nH]1 5.8%
CN1CCC/C1=C1/C(=O)N(c2ccccc2)N=C1NC(=O)Nc1cccc(Cl)c1 -1.33%
CN1C=CC2=C(C#N)C(N)C(C#N)(C#N)C(c3ccccc3)C2C1 (centres undefined) 4.16%
COc1cccc(CNC(=O)CCS(=O)(=O)c2cc3c(cc2C)NC(=O)CO3)c1 7.4%
Cn1c(NC(=O)C[n+]2cc(-c3ccc(Cl)cc3)n3c2CCC3)cc(=O)n(C)c1=O 5.8%
O=C(O)c1ccccc1-c1ccc(/C=C/c2cc(C(F)(F)F)[nH]c(=O)n2)o1 8.85%
Cn1nc(C(F)(F)F)c(-c2ccc(Br)cc2)c1NC(=O)c1ccco1 6.3%
O=C1c2ccccc2-c2onc3c(N4CCN(CCO)CC4)cc(N4CCN(C(=O)c5ccco5)CC4)c1c23 7.32%
O=C1CCC(=O)N(O)CCCCCNC(=O)CCC(=O)N(O)CCCCNC(=O)CCC(=O)N(O)CCCCCN1 1.89%
C=C[C@@](C)(O)CC[C@@H]1[C@@]2(C)CCCC(C)(C)[C@@H]2CC[C@@]1(C)O 6.12%
CCCCCC(C)NC(=S)NC(=O)c1cc(S(=O)(=O)N2CCOCC2)ccc1C (centres undefined) 6.76%
Cc1cc(C)c2c(=O)n(-c3ccccc3)[nH]c2n1 10.3%
N#CC1=C(N)SC(N)=C(C#N)C1CCc1ccccc1 0.43%
COc1ccc(-n2c(O)c(/C=N/NS(=O)(=O)c3ccc(C)c([N+](=O)[O-])c3)c3ccccc3c2=O)cc1OC 3.31%
COc1ccc(/C=C/C(=O)c2nc3ccccc3n2CC(=O)c2ccc(OC)cc2)cc1 -1.84%
Cc1c(/C=N/O)c2ccccn2c1C=O 8.72%
COc1cccc(OCCCn2cc(/C=C3/C(=N)N4C=C(C)SC4=NC3=O)c3ccccc32)c1 9.3%
CCN1/C(=C2\SC(=S)N(Cc3ccccc3)C2=O)Sc2ccccc21 -1.47%
Cc1cc(NC(=O)CCC(=O)N(CCC(C)C)C(C(=O)NC2CCCC2)c2cccnc2)no1 (centres undefined) 3.5%

activation, active:
C[C@H]1CN([C@@H](C)CO)C(=O)c2cccc(NC(=O)c3nc4ccccc4s3)c2O[C@H]1CN(C)C(=O)Nc1ccc(F)cc1 12.9%
Cc1cc(NC(=O)COC(=O)C(Cc2ccccc2)NC(=O)c2ccco2)no1 (centres undefined) 39.2%
COCCn1c(C)cc(C(=O)COC(=O)c2ccc(Cl)c(S(N)(=O)=O)c2)c1C 13%
COc1cc(/C=C2/SC(=S)N(Cc3ccccc3)C2=O)cc(Cl)c1O 5470%
CC1(C)CC(=O)C(C=Nc2cc(C(=O)c3ccccc3)ccc2N)=C(O)C1 32%
CCN1/C(=C/C=C2/SC(=Nc3cccc4ncccc34)N(C)C2=O)Sc2ccccc21 28.3%
C[C@H](CO)N1C[C@H](C)[C@@H](CN(C)Cc2ccc(Oc3ccccc3)cc2)Oc2c(NC(=O)C3CC3)cccc2C1=O 47.7%
O=c1c2ccccc2cnn1Cc1n[nH]c(=S)n1-c1ccccc1Cl 16.3%
c1ccc2[nH]c3cc4ncnc4cc3nc2c1 27.5%
CC1=NN(C(=O)c2ccccc2-n2cccc2)C(O)(C(F)(F)F)C1 (centres undefined) 15.7%
CCCNC(=O)Cn1c(=O)/c(=C/c2ccc(-c3ccc([N+](=O)[O-])cc3)o2)s/c1=C\C(=O)C(C)(C)C 29.9%
CCCN1CCc2c(sc(NC(=S)NC(=O)c3ccccc3)c2C#N)C1 270%
Cc1ccc2nc(/C(C#N)=C/c3ccc(-c4ccccc4C(=O)O)o3)[nH]c2c1 12.9%
COC(=O)C1=COC(C)C2CN3CCc4c([nH]c5cc(OC)c(OC)cc45)C3CC12 (centres undefined) 15.2%
CCOC(=O)c1ccc(N2C(=O)C3C(C2=O)C(C(=O)c2ccc(Cl)cc2)N2CCCC32)cc1 (centres undefined) 12.8%
CC(C(=O)c1ccc(Br)cc1)[n+]1cccc2ccccc21 (centres undefined) 64.2%
CC(=O)C1=C(C)N(CC2CC2)C(=O)N[C@H]1c1ccc(Br)cc1 102%
N#C/C(=C/c1ccc(N2CCCCC2)o1)C(=O)Nc1ccc(Cl)cc1 111%
C=CCNC(=O)NC(=O)COC(=O)CC(NC(N)=O)c1ccc(Cl)cc1 (centres undefined) 154%
O=C(c1ccccc1)[C@@H]1[C@@H]2C(=O)N(c3ccc(F)cc3)C(=O)[C@@H]2C2CCCN21 (some centres undefined) 22.7%
CCCCCn1nc(-c2ccccc2)c2nc3ccccc3nc21 54.7%
CN(C)c1ccc(/C=C2\C(=N)N3N=C(CC(=O)N4CCCCC4)SC3=NC2=O)cc1 41.6%
N#Cc1cc(C(=O)c2ccccc2O)cn(-c2nccs2)c1=O 45.5%
O=C(O)c1cccc(-c2ccc(/C=N/Nc3ccc([N+](=O)[O-])cc3)o2)c1 12.7%
CC(C)NC(=O)C1CCCN(c2nnc(-n3cccc3)s2)C1 (centres undefined) 1270%
CN(C)c1ccc(/C=C2\NC(=S)N(Cc3ccccc3)C2=O)cc1 217%
O=C(CN1C(=O)NC2(CCCCC2)C1=O)Nc1ccccc1Cl 12.1%
COc1cc(N2CCCC2)c(OC)cc1/C=C(/C#N)c1ccc(Br)cc1 12.2%
COc1cccc(F)c1C(=O)NC(=O)Nc1ccc2nc(C)oc2c1 252%
Cc1ccc(N=Nc2c(O)n(CN3CCOCC3)c3ccccc23)cc1 35.8%
CCN1C(=O)c2cccc3c(NC(=O)c4ccc5c(c4)OCCO5)ccc1c23 1730%
CC(C)C(C(=O)O)N1C(=O)/C(=C/c2cccn2C)SC1=S (centres undefined) 21.6%
C=CCNc1nnc(SCC(=O)N2CCC(C(N)=O)CC2)s1 15.8%
Fc1ccc(C2=CC(c3ccco3)n3ncnc3N2)cc1 (centres undefined) 18.9%
O=C1/C(=C/c2cccnc2)SC(=S)N1N1CCOCC1 12.4%
COc1ccc2[nH]c(C(=O)N3CCC(Cc4ccccc4)CC3)cc2c1 13.6%
COc1cc(C2C3CN(C)CC=C3C(C#N)=C(N)C2(C#N)C#N)ccc1OC(C)C (centres undefined) 49.2%
Oc1[nH]c2ccccc2c1N=Nc1ccc(F)cc1 109%
COc1ccc(S(=O)(=O)Nc2cc(C)on2)cc1 57.2%
Cc1ccc2nc(/C(C#N)=C\c3ccc(N4CCOCC4)o3)[nH]c2c1 44.2%
O=[N+]([O-])c1ccc(N/N=C\c2ccccc2OCc2ccccc2)cc1 19.2%
CCOc1cc(C2C(C#N)=C(N)OC(C)=C2C(C)=O)cc(Br)c1O (centres undefined) 213%
CCN(CC)c1ccc(/C=C/c2cccc[n+]2C)c(OC)c1 63.4%
O=C(Cc1cccs1)N1CCN(S(=O)(=O)c2cc(Cl)ccc2Cl)CC1 13.5%
O=c1[nH]c2ccccc2nc1/C=C/c1ccccc1 351%
N#C/C(=C/c1ccc(N2CCCCCC2)o1)c1ccc(Cl)cc1 38.8%

— PubChem BioAssay AID504383 (The Scripps Research Institute Molecular Screening Center, 2011)
